In the library only some 1.5% were active in any assay of this set; here they are far more common.
Rin1-Abl PPI inh – human Rin1-Abl interaction inhibition; TR-FRET Rin1/Abl binding, biochemical; inhibition, % at 7.35 µM; actives 0.4% (n = 360,000); in the data active = inhibition above about 5%, passing the limit was not always enough
TbMetRS inhib – Trypanosoma brucei MetRS inhibition. purified T. brucei MetRS, ATP depletion, Kinase-Glo luminescence. inhibition, % at 11.9 µM. actives 0.4% (n = 360,000). AID 624268;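 active = inhibition above a per-plate cutoff of the control wells' mean inhibition plus 3 SD, cut at about 5.5% in these data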;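 note: 0% = DMSO wells median and 100% = median of wells with control inhibitor compound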
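Material – parasite MetRS enzyme · Medium – HEPES-MgCl2-KCl buffer plus DTT, spermine, BSA, pyrophosphatase · Reagent – ATP, methionine and E. coli bulk tRNA substrates · Times – 15 min enzyme-compound preincubation, 2 h reaction, 10 min detection, 25 °C · Measured by – luminescence of leftover ATP · Evaluation – percent inhibition relative to median high and low control wells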
PKA-R2B act – activators of human PKA-R2B complex; actives 0.079% (n = 340,000); P22694+P31323; PKA-R2B holoenzyme dissociation, Cy5-IP20 fluorescence polarization; R2B truncated from residue 108, S112A mutant; 0% DMSO only, 100% 113 µM cGMP; activation, % at 11.4 µM; AID 504700;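 active = activation above a cutoff set at the mean over all compounds plus 3 SD, cut at about 18% in these data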;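 note: higher means more holoenzyme dissociation and a rise in polarization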
Target sequence (P31323 whole entry, looked up, other chains not shown, the tested form may be a part): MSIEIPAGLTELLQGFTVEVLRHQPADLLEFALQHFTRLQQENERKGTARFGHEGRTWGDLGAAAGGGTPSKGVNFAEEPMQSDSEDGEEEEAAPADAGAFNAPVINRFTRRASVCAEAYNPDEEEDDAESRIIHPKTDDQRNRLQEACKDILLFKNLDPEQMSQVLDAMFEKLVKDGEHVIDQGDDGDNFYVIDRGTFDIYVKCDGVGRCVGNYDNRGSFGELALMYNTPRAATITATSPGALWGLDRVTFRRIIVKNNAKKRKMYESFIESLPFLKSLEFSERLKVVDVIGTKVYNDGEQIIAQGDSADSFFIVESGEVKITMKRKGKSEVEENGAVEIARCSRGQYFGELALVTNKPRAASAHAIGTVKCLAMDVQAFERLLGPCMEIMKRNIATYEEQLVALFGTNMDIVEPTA
H9c2 protect – myocardial damage modulation in H9c2 cells; H9c2 cardiomyocytes, H2O2 injury protection, ATPLite, 2 h; protection from H2O2 cell death, % at 20 µM; actives 0.63% (n = 360,000); AID 588492;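 active = compounds giving at least 50% protection of heart cells from peroxide-induced death in the single-dose screen, raw or plate-pattern-corrected value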;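 note: 0% = DMSO wells with peroxide and 100% = DMSO wells without peroxide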
PKA-R1A activ – activators of PKA-R1A complex; PKA-R1A dissociation, Cy5-IP20 fluorescence polarization; scaled: DMSO 0%, 113 µM cGMP 100%; activation, % at 11.4 µM; actives 0.083% (n = 340,000);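 active = percent activation above the mean of all tested compounds plus 3 SD, cut at about 19% in these data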;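 note: higher means more PKAc released from R1A so a rise in polarization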
R2B FP artifact – fluorescence polarization artifact in PKA-R2B activator counter-screen. shares compounds with PKA-R2B act. FP artifact counterscreen. activation, % at 11.4 µM. actives 6% (n = 270). AID 504796; in the data active = activation above about 20%;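 note: Cy5 labelled IP20 peptide probe with compound but no PKA protein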
PKA-R2B act conf – confirmation of human PKA-R2B complex activators; shares compounds with PKA-R2B act; actives 9% (n = 270); fluorescence polarization, activation; AID 504797; activation, % at 11.4 µM; in the data active = activation above about 19%
Target sequence (P31323 whole entry, looked up): as the sequence (P31323 whole entry, looked up, other chains not shown, the tested form may be a part) above
* hit, by the source's call; x = no result given.

SMILES | Rin1-Abl PPI inh | TbMetRS inhib | PKA-R2B act | H9c2 protect | PKA-R1A activ | R2B FP artifact | PKA-R2B act conf
COc1ccc(CCNC(=O)CSc2nnc3c(n2)[nH]c2ccc(F)cc23)cc1OC | 1 | 0 | 7 | 4 | -9 | x | x
Cc1cccc(Nc2ncnc(N)n2)c1 | 0 | 0 | 21* | -4 | -1 | 6 | 5
Cc1ccc(C2N(c3ccccc3)C(=O)N3CCCN23)cc1 (stereo unspecified) | 0 | -1 | -7 | 3 | -5 | x | x
COc1ccc(C(C(=O)NCC2CCCO2)N(Cc2cccs2)C(=O)c2snc(C(N)=O)c2N)cc1OC (stereo unspecified) | 3 | -1 | -10 | 30 | 5 | x | x
CCOC(=O)C1CCCN(C(=O)c2ccc(Cl)cc2)C1 (stereo unspecified) | 2 | -1 | -3 | 1 | -3 | x | x
CC(=O)C1C(c2ccc([N+](=O)[O-])cc2)c2c(noc2C)CC1(C)O (stereo unspecified) | -2 | 0 | 4 | 4 | 1 | x | x
COc1ccc(N2CCN(C(=O)c3ccc(OCc4c(C)noc4C)c(OC)c3)CC2)cc1 | 4 | 0 | 20* | -4 | 1 | 3 | 2
CCCCN1C=C(C(=O)c2ccccc2)C(=O)CC1 | -2 | -2 | -9 | 2 | -9 | x | x
Cc1[nH]c2c(ccc3cccnc32)c1C | 1 | -1 | -5 | -3 | 4 | x | x
CC(/C=N/NC(=O)c1nnn(-c2nonc2N)c1CN1CCCCC1)c1ccccc1 (stereo unspecified) | -2 | 0 | 13 | 1 | 3 | x | x
O=[N+]([O-])c1cc(-c2csc(NCCc3nc4cc(C(F)(F)F)ccc4n3CCCO)n2)ccc1Cl | 0 | 0 | -12 | -12 | -8 | x | x
C=CCn1c(SCc2cc(C(C)=O)ccc2OCC)nc2ccccc2c1=O | 1 | -1 | 19* | 2 | 6 | 0 | -1
Cc1ccc(N2C(=O)C3ON(c4ccccc4)C(c4ccncc4)C3C2=O)cc1 (stereo unspecified) | -3 | 0 | 20* | -2 | 3 | 2 | 3
O=C(COC(=O)CCNS(=O)(=O)c1ccccc1)NC1CC1 | 0 | 0 | 19* | 3 | -2 | 4 | 0
COc1ccc(CNc2nc3ccccc3n2C)c(OC)c1 | -1 | 0 | 0 | -6 | -9 | x | x
O=C(NC1CCCCC1)c1c(O)nc2sccn2c1=O | 0 | 0 | 20* | 3 | 4 | 8 | 0
O=C(Cn1[nH]c(=O)c2ccccc2c1=O)OCC(=O)c1ccc(F)c(F)c1 | 1 | 0 | -3 | 31 | -2 | x | x
CN(C)S(=O)(=O)c1cccc(-c2cn3ccccc3n2)c1 | 1 | -1 | 19* | 2 | 4 | 5 | 4
Cc1ccc(S(=O)(=O)Nc2ccccc2F)cc1C(=O)NCc1ccco1 | 2 | 0 | 2 | 1 | 3 | x | x
Cc1nn(CC(=O)OCC(=O)Nc2ccccc2[N+](=O)[O-])c(C)c1[N+](=O)[O-] | 2 | 1 | 19* | 5 | 4 | -1 | 3
COc1ccc(CCNC(=O)c2ccc([N+](=O)[O-])cc2Cl)cc1OC | -1 | -8 | 7 | 4 | -4 | x | x
Cc1nn(-c2ccccc2)c(C)c1/C=C/C(=O)OCC(=O)Nc1ncc(C(F)(F)F)cc1Cl | 1 | 0 | -10 | 4 | -13 | x | x
CCOC1=CC2=C(C(=O)C(Cl)=CC2=O)[C@@H]2CN(S(=O)(=O)c3ccc(C)cc3)[C@@H](c3ccccc3)[C@H]12 | 10 | -1 | x | -2 | x | x | x
COc1ccc(N2CCN(C(=O)CSc3nnc(C4CC4)n3C3CC3)CC2)cc1 | -4 | 0 | -1 | 10 | -8 | x | x
O=C(CCn1ccc2ccccc21)Nc1ccc(N2CCOCC2)cc1 | -2 | -1 | -3 | -8 | 6 | x | x
SMILES | Rin1-Abl PPI inh | TbMetRS inhib | PKA-R2B act | H9c2 protect | PKA-R1A activ | R2B FP artifact | PKA-R2B act conf
O=C(NCC(O)CN1CCOCC1)c1ccc([N+](=O)[O-])cc1 (stereo unspecified) | 2 | -1 | -1 | 7 | -1 | x | x
CCc1ccc(NC(=O)CSc2nc3ccccc3nc2N2CCCC2)cc1 | -2 | 1 | -1 | -12 | -3 | x | x
COc1cccc(CNC(=O)CCSCc2ccccc2F)c1 | 3 | -1 | 20* | -3 | 5 | -2 | -1
Cc1ccc2c(CC(=O)O)coc2c1 | -1 | -1 | 19* | -12 | 8 | 0 | -1
CSCCC(NC(=O)c1ccco1)C(=O)N1CC=C(c2ccccc2)CC1 (stereo unspecified) | 0 | 0 | -8 | 2 | -6 | x | x
CCN(C(=O)CSc1nc2ccc(C)cc2[nH]1)C1CCS(=O)(=O)C1 (stereo unspecified) | 0 | 0 | -19 | -5 | -7 | x | x
CN(CC(=O)Nc1ccccc1Cl)C(=O)CCSc1ccc(F)cc1 | -2 | 0 | -3 | -1 | -9 | x | x
Cc1cc(C)c(S(=O)(=O)NCC(=O)O)cc1C | 4 | 0 | 20* | -2 | 4 | 5 | 4
CCCCOc1ccc(C(=O)NCC(=O)NNC(=O)c2ccco2)cc1 | 4 | 0 | 11 | 0 | 1 | x | x
COCCNC(=O)C(OC(=O)c1ccco1)c1ccccc1F (stereo unspecified) | 0 | -1 | 3 | -1 | 3 | x | x
COc1ccc(CNC(=O)CN2CCC(NC(=O)c3ccccc3C)CC2)cc1 | 3 | 0 | -1 | 0 | 6 | x | x
COC(=O)N/N=C/c1cn(CCOc2ccccc2)c2ccccc12 | 1 | 0 | 20* | 25 | -1 | 2 | -1
CC1Nc2ccc(C(=O)NC3CCCCC3)cc2NC1=O (stereo unspecified) | 0 | 0 | 2 | 0 | 0 | x | x
COc1ccc(CC(=O)OCC(=O)NC2CCCCC2)cc1OC | 0 | 0 | 18* | 4 | -5 | 1 | -2
O=C(NC1CCCCC1)c1ccc(Br)o1 | 1 | 0 | 18* | 5 | -9 | -3 | 2
Cc1onc(-c2ccccc2)c1C(=O)Nc1ccc(Br)cc1Cl | 3 | 0 | 19* | -5 | 2 | 6 | 0
COc1ccc(NC(=O)CCNC(=O)Cn2cnc3ccccc3c2=O)cc1OC | 1 | 0 | 21* | 3 | -2 | 2 | -3

Source: PubChem
